# Test system: patients with locally advanced unresectable or metastatic, relapsed and/or refractory nonhematological malignancies
# Assay: Phase I safety: adverse events
# Type: in vivo, human
# Method in brief: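 Adverse events were graded by NCI CTCAE v4.03 across three i.v. schedules of the test compound (0.45-11.3 mg/kg; weekly per 28-day cycle, or days 1, 4, 8 ±11, 15 per 21-day cycle). Special-interest events covered retinal dysfunction symptoms and documented retinal disorders. Clustered signs were grouped as 'infusion reaction'. QTc was calculated with the Fridericia correction.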
# [1] = schedules 1/2 cohort 1, 0.45 mg/kg
# [2] = schedules 1/2 cohort 2, 0.9 mg/kg
# [3] = schedules 1/2 cohort 3, 1.8 mg/kg
# [4] = schedules 1/2 cohort 4, 3.6 mg/kg
# [5] = schedules 1/2 cohort 5, 5.4 mg/kg
# [6] = schedules 1/2 cohort 6, 4.8 mg/kg
# [7] = schedules 1/2 cohort 7, 5.4 mg/kg
# [8] = schedules 1/2 cohort 8, 7.2 mg/kg
# [9] = schedules 1/2 cohort 9, 9.6 mg/kg
smiles,measurement,setting,value
O=C1Nc2cc3[nH]nc(-c4ccncc4)c3cc2CN1Cc1ccccc1 [KO-947],Total number of AESI,[1],0 n
same,Total number of treatment-related TEAEs,[1],2 n
same,Treatment-related TEAE: Blurred vision,[1],0 n (%)
same,Treatment-related TEAE: Dermatitis acneiform,[1],0 n (%)
same,Treatment-related TEAE: Fatigue,[1],1 (100) n (%)
same,Treatment-related TEAE: Headache,[1],0 n (%)
same,Treatment-related TEAE: Nausea,[1],0 n (%)
same,Treatment-related TEAE: QTc prolongation,[1],0 n (%)
same,Treatment-related TEAE: Subretinal fluid,[1],0 n (%)
same,Treatment-related TEAE: Vomiting,[1],0 n (%)
same,AESI: Blurred vision,[2],0 n (%)
same,AESI: Eye disorders,[2],0 n (%)
same,AESI: Macular edema,[2],0 n (%)
same,AESI: Retinal edema,[2],0 n (%)
same,AESI: Subretinal fluid,[2],0 n (%)
same,AESI: Vitreous floaters,[2],0 n (%)
same,Patients with ≥1 AESI,[2],0 n (%)
same,Patients with ≥1 treatment-related TEAE,[2],0 n (%)
same,Total number of AESI,[2],0 n
same,Total number of treatment-related TEAEs,[2],0 n
same,Treatment-related TEAE: Blurred vision,[2],0 n (%)
same,Treatment-related TEAE: Dermatitis acneiform,[2],0 n (%)
same,Treatment-related TEAE: Fatigue,[2],0 n (%)
same,Treatment-related TEAE: Headache,[2],0 n (%)
same,Treatment-related TEAE: Nausea,[2],0 n (%)
same,Treatment-related TEAE: QTc prolongation,[2],0 n (%)
same,Treatment-related TEAE: Subretinal fluid,[2],0 n (%)
same,Treatment-related TEAE: Vomiting,[2],0 n (%)
same,AESI: Blurred vision,[3],0 n (%)
same,AESI: Eye disorders,[3],0 n (%)
same,AESI: Macular edema,[3],0 n (%)
same,AESI: Retinal edema,[3],0 n (%)
same,AESI: Subretinal fluid,[3],0 n (%)
same,AESI: Vitreous floaters,[3],0 n (%)
same,Patients with ≥1 AESI,[3],0 n (%)
same,Patients with ≥1 treatment-related TEAE,[3],1 (100) n (%)
same,Total number of AESI,[3],0 n
same,Total number of treatment-related TEAEs,[3],1 n
same,Treatment-related TEAE: Blurred vision,[3],0 n (%)
same,Treatment-related TEAE: Dermatitis acneiform,[3],0 n (%)
same,Treatment-related TEAE: Fatigue,[3],0 n (%)
same,Treatment-related TEAE: Headache,[3],0 n (%)
same,Treatment-related TEAE: Nausea,[3],0 n (%)
same,Treatment-related TEAE: QTc prolongation,[3],0 n (%)
same,Treatment-related TEAE: Subretinal fluid,[3],0 n (%)
same,Treatment-related TEAE: Vomiting,[3],0 n (%)
same,AESI: Blurred vision,[4],0 n (%)
same,AESI: Eye disorders,[4],0 n (%)
same,AESI: Macular edema,[4],0 n (%)
same,AESI: Retinal edema,[4],0 n (%)
same,AESI: Subretinal fluid,[4],0 n (%)
same,AESI: Vitreous floaters,[4],0 n (%)
same,Patients with ≥1 AESI,[4],0 n (%)
same,Patients with ≥1 treatment-related TEAE,[4],2 (67) n (%)
same,Total number of AESI,[4],0 n
same,Total number of treatment-related TEAEs,[4],7 n
same,Treatment-related TEAE: Blurred vision,[4],0 n (%)
same,Treatment-related TEAE: Dermatitis acneiform,[4],0 n (%)
same,Treatment-related TEAE: Fatigue,[4],0 n (%)
same,Treatment-related TEAE: Headache,[4],1 (33) n (%)
same,Treatment-related TEAE: Nausea,[4],1 (33) n (%)
same,Treatment-related TEAE: QTc prolongation,[4],0 n (%)
same,Treatment-related TEAE: Subretinal fluid,[4],0 n (%)
same,Treatment-related TEAE: Vomiting,[4],1 (33) n (%)
same,AESI: Blurred vision,[5],0 n (%)
same,AESI: Eye disorders,[5],0 n (%)
same,AESI: Macular edema,[5],0 n (%)
same,AESI: Retinal edema,[5],0 n (%)
same,AESI: Subretinal fluid,[5],0 n (%)
same,AESI: Vitreous floaters,[5],0 n (%)
same,Patients with ≥1 AESI,[5],0 n (%)
same,Patients with ≥1 treatment-related TEAE,[5],7 (100) n (%)
same,Total number of AESI,[5],0 n
same,Total number of treatment-related TEAEs,[5],60 n
same,Treatment-related TEAE: Blurred vision,[5],4 (57) n (%)
same,Treatment-related TEAE: Dermatitis acneiform,[5],0 n (%)
same,Treatment-related TEAE: Fatigue,[5],1 (14) n (%)
same,Treatment-related TEAE: Headache,[5],1 (14) n (%)
same,Treatment-related TEAE: Nausea,[5],1 (14) n (%)
same,Treatment-related TEAE: QTc prolongation,[5],1 (14) n (%)
same,Treatment-related TEAE: Subretinal fluid,[5],3 (43) n (%)
same,Treatment-related TEAE: Vomiting,[5],0 n (%)
same,AESI: Blurred vision,[6],0 n (%)
same,AESI: Eye disorders,[6],1 (25) n (%)
same,AESI: Macular edema,[6],0 n (%)
same,AESI: Retinal edema,[6],0 n (%)
same,AESI: Subretinal fluid,[6],1 (25) n (%)
same,AESI: Vitreous floaters,[6],0 n (%)
same,Patients with ≥1 AESI,[6],1 (25) n (%)
same,Patients with ≥1 treatment-related TEAE,[6],3 (75) n (%)
same,Total number of AESI,[6],3 n
same,Total number of treatment-related TEAEs,[6],25 n
same,Treatment-related TEAE: Blurred vision,[6],1 (25) n (%)
same,Treatment-related TEAE: Dermatitis acneiform,[6],1 (25) n (%)
same,Treatment-related TEAE: Fatigue,[6],0 n (%)
same,Treatment-related TEAE: Headache,[6],1 (25) n (%)
same,Treatment-related TEAE: Nausea,[6],1 (25) n (%)
same,Treatment-related TEAE: QTc prolongation,[6],0 n (%)
same,Treatment-related TEAE: Subretinal fluid,[6],1 (25) n (%)
same,Treatment-related TEAE: Vomiting,[6],0 n (%)
same,AESI: Blurred vision,[7],2 (67) n (%)
same,AESI: Eye disorders,[7],3 (10) n (%)
same,AESI: Macular edema,[7],0 n (%)
same,AESI: Retinal edema,[7],0 n (%)
same,AESI: Subretinal fluid,[7],2 (67) n (%)
same,AESI: Vitreous floaters,[7],1 (33) n (%)
same,Patients with ≥1 AESI,[7],3 (10) n (%)
same,Patients with ≥1 treatment-related TEAE,[7],3 (100) n (%)
same,Total number of AESI,[7],5 n
same,Total number of treatment-related TEAEs,[7],18 n
same,Treatment-related TEAE: Blurred vision,[7],2 (67) n (%)
same,Treatment-related TEAE: Dermatitis acneiform,[7],1 (33) n (%)
same,Treatment-related TEAE: Fatigue,[7],1 (33) n (%)
same,Treatment-related TEAE: Headache,[7],1 (33) n (%)
same,Treatment-related TEAE: Nausea,[7],2 (67) n (%)
same,Treatment-related TEAE: QTc prolongation,[7],0 n (%)
same,Treatment-related TEAE: Subretinal fluid,[7],2 (67) n (%)
same,Treatment-related TEAE: Vomiting,[7],1 (33) n (%)
same,AESI: Blurred vision,[8],2 (40) n (%)
same,AESI: Eye disorders,[8],5 (10) n (%)
same,AESI: Macular edema,[8],0 n (%)
same,AESI: Retinal edema,[8],1 (20) n (%)
same,AESI: Subretinal fluid,[8],2 (40) n (%)
same,AESI: Vitreous floaters,[8],0 n (%)
same,Patients with ≥1 treatment-related TEAE,[8],5 (100) n (%)
same,Total number of AESI,[8],5 n
same,Total number of treatment-related TEAEs,[8],14 n
same,Treatment-related TEAE: Blurred vision,[8],2 (40) n (%)
same,Treatment-related TEAE: Dermatitis acneiform,[8],2 (40) n (%)
same,Treatment-related TEAE: Fatigue,[8],0 n (%)
same,Treatment-related TEAE: Headache,[8],0 n (%)
same,Treatment-related TEAE: Nausea,[8],0 n (%)
same,Treatment-related TEAE: QTc prolongation,[8],0 n (%)
same,Treatment-related TEAE: Subretinal fluid,[8],2 (40) n (%)
same,Treatment-related TEAE: Vomiting,[8],1 (20) n (%)
same,AESI: Blurred vision,[9],8 (89) n (%)
same,AESI: Eye disorders,[9],8 (89) n (%)
same,AESI: Macular edema,[9],1 (11) n (%)
same,AESI: Retinal edema,[9],1 (11) n (%)
same,AESI: Subretinal fluid,[9],3 (33) n (%)
same,AESI: Vitreous floaters,[9],1 (11) n (%)
same,Patients with ≥1 AESI,[9],8 (89) n (%)
same,Patients with ≥1 treatment-related TEAE,[9],8 (89) n (%)
same,Total number of AESI,[9],16 n
same,Total number of treatment-related TEAEs,[9],39 n
same,Treatment-related TEAE: Blurred vision,[9],8 (89) n (%)
same,Treatment-related TEAE: Dermatitis acneiform,[9],1 (11) n (%)
same,Treatment-related TEAE: Fatigue,[9],1 (11) n (%)
same,Treatment-related TEAE: Headache,[9],0 n (%)
same,Treatment-related TEAE: Nausea,[9],1 (11) n (%)
same,Treatment-related TEAE: QTc prolongation,[9],4 (44) n (%)
same,Treatment-related TEAE: Subretinal fluid,[9],3 (33) n (%)
same,Treatment-related TEAE: Vomiting,[9],2 (22) n (%)
same,AESI: Blurred vision,schedules 1/2 total N = 34,12 (35) n (%)
same,AESI: Eye disorders,schedules 1/2 total N = 34,17 (50) n (%)
same,AESI: Macular edema,schedules 1/2 total N = 34,1 (3) n (%)
same,AESI: Retinal edema,schedules 1/2 total N = 34,2 (6) n (%)
same,AESI: Subretinal fluid,schedules 1/2 total N = 34,8 (24) n (%)
same,AESI: Vitreous floaters,schedules 1/2 total N = 34,2 (6) n (%)
same,Patients with ≥1 AESI,schedules 1/2 total N = 34,17 (50) n (%)
same,Patients with ≥1 treatment-related TEAE,schedules 1/2 total N = 34,30 (88) n (%)
same,Total number of AESI,schedules 1/2 total N = 34,29 n
same,Total number of treatment-related TEAEs,schedules 1/2 total N = 34,166 n
same,Treatment-related TEAE: Blurred vision,schedules 1/2 total N = 34,17 (50) n (%)
same,Treatment-related TEAE: Dermatitis acneiform,schedules 1/2 total N = 34,5 (15) n (%)
same,Treatment-related TEAE: Fatigue,schedules 1/2 total N = 34,4 (12) n (%)
same,Treatment-related TEAE: Headache,schedules 1/2 total N = 34,4 (12) n (%)
same,Treatment-related TEAE: Nausea,schedules 1/2 total N = 34,6 (18) n (%)
same,Treatment-related TEAE: QTc prolongation,schedules 1/2 total N = 34,5 (15) n (%)
same,Treatment-related TEAE: Subretinal fluid,schedules 1/2 total N = 34,11 (32) n (%)
same,Treatment-related TEAE: Vomiting,schedules 1/2 total N = 34,5 (15) n (%)
same,grade ≥3 TEAE: QTc prolongation on ECG,schedules 1 and 2,9%
same,grade ≥3 TEAE: hypokalemia,schedules 1 and 2,6%
same,grade ≥3 TEAE: increased blood alkaline phosphatase,schedules 1 and 2,6%
same,grade ≥3 TEAE: increased gamma-glutamyl transferase,schedules 1 and 2,15%
same,grade ≥3 TEAE: lymphopenia,schedules 1 and 2,6%
same,grade ≥3 TEAE: rash,schedules 1 and 2,6%
same,patients discontinued owing to AEs,schedules 1 and 2,3%
same,patients with at least one AESI,schedules 1 and 2,50%
same,patients with grade ≥3 TEAEs,schedules 1 and 2,50%
same,treatment-related QTc prolongation,schedules 1 and 2,15%
same,treatment-related blurred vision,schedules 1 and 2,50%
same,treatment-related dermatitis acneiform,schedules 1 and 2,15%
same,treatment-related fatigue,schedules 1 and 2,12%
same,treatment-related headache,schedules 1 and 2,12%
same,treatment-related nausea,schedules 1 and 2,18%
same,treatment-related subretinal fluid,schedules 1 and 2,32%
same,treatment-related vomiting,schedules 1 and 2,15%
